Values joined by “and” are separate entries in the source; they are usually repeats but may differ in a detail not shown here. Identical values can stand only once.
Legend:
HeLa [1] = experiment: Cell cycle arrest in human HeLa cells assessed as accumulation at S phase phase at 50 uM after 24 hrs using […] by flow cytometry analysis relative to control; type: functional
Procedure, shortened: (§1)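 HeLa cells exposed to graded compound concentrations for 24 h, harvested by centrifugation, PBS-washed twice, fixed overnight on ice in 70% ethanol. Stained with 10 μg/mL propidium iodide plus 0.5 mg/mL RNase and 0.1% Triton X-100 in PBS, 30 min at 37 °C in the dark. Flow cytometry gates: sub-G0/G1, G0/G1, S, G2/M.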

HeLa [2] = experiment: Cell cycle arrest in human HeLa cells assessed as accumulation at S phase phase at 10 uM after 24 hrs using ethidium bromide staining by flow cytometry analysis relative to control; type: functional; conditions: in the assay text read “propidium iodide staining” for “ethidium bromide staining”; procedure, shortened: as §1
[3] = Cytotoxicity against human MCF10A cells after 2 days; type: cell-based, MCF-10A
Procedure, shortened: (§2)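 Cells seeded at 2-4 × 10^4 per well in medium with 10% FBS and incubated overnight at 37 °C, 5% CO2. Graded compound concentrations added on day 2. CCK-8 reagent added on day 4 for a further 4 h, absorbance read at 450 nm. IC50 from a four-parameter logistic fit; mean ± S.D. of three experiments run in triplicate.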

HeLa [4] = experiment: Cell cycle arrest in human HeLa cells assessed as accumulation at G0/G1 phase phase at 50 uM after 24 hrs using […] by flow cytometry analysis relative to control; type: functional; procedure, shortened: as §1
HeLa [5] = experiment: Cell cycle arrest in human HeLa cells assessed as accumulation at G2/M phase phase at 10 uM after 24 hrs using ethidium bromide staining by flow cytometry analysis relative to control; type: functional; conditions: in the assay text read “propidium iodide staining” for “ethidium bromide staining”; procedure, shortened: as §1
HeLa [6] = experiment: Cell cycle arrest in human HeLa cells assessed as accumulation at G0/G1 phase phase at 25 uM after 24 hrs using […] by flow cytometry analysis relative to control; type: functional; procedure, shortened: as §1
HeLa [7] = experiment: Cell cycle arrest in human HeLa cells assessed as accumulation at sub-G0/G1 phase at 25 uM after 24 hrs using […] by flow cytometry analysis relative to control; type: functional; procedure, shortened: as §1
HeLa [8] = experiment: Cell cycle arrest in human HeLa cells assessed as accumulation at S phase phase at 25 uM after 24 hrs using […] by flow cytometry analysis relative to control; type: functional; procedure, shortened: as §1
[9] = Cytotoxicity against human HCT15 cells after 2 days; type: functional, cell-based, HCT-15; procedure, shortened: as §2
HeLa [10] = experiment: Cell cycle arrest in human HeLa cells assessed as accumulation at sub-G0/G1 phase at 10 uM after 24 hrs using ethidium bromide staining by flow cytometry analysis relative to control; type: functional; conditions: in the assay text read “propidium iodide staining” for “ethidium bromide staining”; procedure, shortened: as §1
HeLa [11] = experiment: Cell cycle arrest in human HeLa cells assessed as accumulation at G2/M phase phase at 50 uM after 24 hrs using […] by flow cytometry analysis relative to control; type: functional; procedure, shortened: as §1
DU-145 = experiment: Cytotoxicity against human DU145 cells after 2 days; type: functional, cell-based; procedure, shortened: as §2
HeLa [12] = experiment: Cell cycle arrest in human HeLa cells assessed as accumulation at S phase phase at 5 uM after 24 hrs using ethidium bromide staining by flow cytometry analysis relative to control; type: functional; conditions: in the assay text read “propidium iodide staining” for “ethidium bromide staining”; procedure, shortened: as §1
T47D = experiment: Cytotoxicity against human T47D cells after 2 days; type: functional, cell-based; procedure, shortened: as §2
HeLa [13] = experiment: Cell cycle arrest in human HeLa cells assessed as accumulation at G0/G1 phase phase at 5 uM after 24 hrs using ethidium bromide staining by flow cytometry analysis relative to control; type: functional; conditions: in the assay text read “propidium iodide staining” for “ethidium bromide staining”; procedure, shortened: as §1
HeLa [14] = experiment: Cell cycle arrest in human HeLa cells assessed as accumulation at G2/M phase phase at 25 uM after 24 hrs using […] by flow cytometry analysis relative to control; type: functional; procedure, shortened: as §1
HeLa [15] = experiment: Cell cycle arrest in human HeLa cells assessed as accumulation at sub-G0/G1 phase at 50 uM after 24 hrs using […] by flow cytometry analysis relative to control; type: functional; procedure, shortened: as §1
HeLa [16] = experiment: Cell cycle arrest in human HeLa cells assessed as accumulation at G0/G1 phase phase at 10 uM after 24 hrs using ethidium bromide staining by flow cytometry analysis relative to control; type: functional; conditions: in the assay text read “propidium iodide staining” for “ethidium bromide staining”; procedure, shortened: as §1
HeLa [17] = experiment: Cell cycle arrest in human HeLa cells assessed as accumulation at G2/M phase phase at 5 uM after 24 hrs using ethidium bromide staining by flow cytometry analysis relative to control; type: functional; conditions: in the assay text read “propidium iodide staining” for “ethidium bromide staining”; procedure, shortened: as §1
[18] = molecular target: T1, DNA topoisomerase 1 (Homo sapiens) (UniProt P11387); experiment: Inhibition of recombinant human DNA topoisomerase-1-mediated relaxation of supercoiled DNA pBR322 at 100 uM after 7 hrs using ethidium bromide staining by agarose gel electrophoresis analysis
T1 sequence (whole entry): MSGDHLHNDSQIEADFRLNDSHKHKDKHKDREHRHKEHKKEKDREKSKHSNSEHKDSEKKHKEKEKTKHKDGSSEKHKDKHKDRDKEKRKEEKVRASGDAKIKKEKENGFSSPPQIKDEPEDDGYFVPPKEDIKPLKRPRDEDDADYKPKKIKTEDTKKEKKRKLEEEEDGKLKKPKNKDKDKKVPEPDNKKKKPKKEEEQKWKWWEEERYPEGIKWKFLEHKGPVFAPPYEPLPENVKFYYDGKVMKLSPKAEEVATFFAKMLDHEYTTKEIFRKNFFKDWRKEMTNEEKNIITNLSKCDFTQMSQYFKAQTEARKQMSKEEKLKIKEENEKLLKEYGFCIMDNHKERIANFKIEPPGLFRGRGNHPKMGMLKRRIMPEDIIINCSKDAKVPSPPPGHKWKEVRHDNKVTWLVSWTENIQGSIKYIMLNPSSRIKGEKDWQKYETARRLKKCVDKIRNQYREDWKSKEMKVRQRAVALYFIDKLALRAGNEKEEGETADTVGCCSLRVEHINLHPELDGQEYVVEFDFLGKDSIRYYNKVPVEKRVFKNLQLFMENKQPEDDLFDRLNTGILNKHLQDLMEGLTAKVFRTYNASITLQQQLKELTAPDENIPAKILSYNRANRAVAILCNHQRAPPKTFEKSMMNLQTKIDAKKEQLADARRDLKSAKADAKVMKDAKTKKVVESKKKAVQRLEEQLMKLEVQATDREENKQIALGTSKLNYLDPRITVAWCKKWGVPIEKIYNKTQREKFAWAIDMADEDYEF
Procedure, shortened: (§3)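 pBR322 (100 ng) incubated with recombinant human topo I (0.4 units) ± compound for 30 min at 37 °C. Buffer: 10 mM Tris-HCl pH 7.9, 150 mM NaCl, 0.1% BSA, 1 mM spermidine, 5% glycerol. Quenched with sarcosyl stop solution. 1% agarose gel run at 15 V for 7 h in TAE, ethidium bromide stain, supercoiled DNA quantified under UV.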

[19] = molecular target: T1, DNA topoisomerase 1 (Homo sapiens); experiment: Inhibition of recombinant human DNA topoisomerase-1-mediated relaxation of supercoiled DNA pBR322 at 20 uM after 7 hrs using ethidium bromide staining by agarose gel electrophoresis analysis; procedure, shortened: as §3
[20] = molecular target: DNA topoisomerase 2-alpha (Homo sapiens) (UniProt P11388); experiment: Inhibition of human DNA topoisomerase-2a-mediated relaxation of supercoiled DNA pBR322 at 100 uM after 4 hrs using ethidium bromide staining by agarose gel electrophoresis analysis
Procedure, shortened: (§4)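 Supercoiled pBR322 (200 ng) incubated with human topo IIα (1 unit) ± compound for 30 min at 30 °C. Buffer: 10 mM Tris-HCl pH 7.9, 50 mM NaCl, 50 mM KCl, 5 mM MgCl2, 1 mM EDTA, 1 mM ATP, BSA. Stopped with EDTA. 1% agarose gel run at 25 V for 4 h in TAE, ethidium bromide stain, supercoiled DNA quantified by UV imaging.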

[21] = molecular target: DNA topoisomerase 2-alpha (Homo sapiens) (UniProt P11388); experiment: Inhibition of human DNA topoisomerase-2a-mediated relaxation of supercoiled DNA pBR322 at 20 uM after 4 hrs using ethidium bromide staining by agarose gel electrophoresis analysis; procedure, shortened: as §4

Sequence of DNA topoisomerase 2-alpha (Homo sapiens) (P11388 whole entry): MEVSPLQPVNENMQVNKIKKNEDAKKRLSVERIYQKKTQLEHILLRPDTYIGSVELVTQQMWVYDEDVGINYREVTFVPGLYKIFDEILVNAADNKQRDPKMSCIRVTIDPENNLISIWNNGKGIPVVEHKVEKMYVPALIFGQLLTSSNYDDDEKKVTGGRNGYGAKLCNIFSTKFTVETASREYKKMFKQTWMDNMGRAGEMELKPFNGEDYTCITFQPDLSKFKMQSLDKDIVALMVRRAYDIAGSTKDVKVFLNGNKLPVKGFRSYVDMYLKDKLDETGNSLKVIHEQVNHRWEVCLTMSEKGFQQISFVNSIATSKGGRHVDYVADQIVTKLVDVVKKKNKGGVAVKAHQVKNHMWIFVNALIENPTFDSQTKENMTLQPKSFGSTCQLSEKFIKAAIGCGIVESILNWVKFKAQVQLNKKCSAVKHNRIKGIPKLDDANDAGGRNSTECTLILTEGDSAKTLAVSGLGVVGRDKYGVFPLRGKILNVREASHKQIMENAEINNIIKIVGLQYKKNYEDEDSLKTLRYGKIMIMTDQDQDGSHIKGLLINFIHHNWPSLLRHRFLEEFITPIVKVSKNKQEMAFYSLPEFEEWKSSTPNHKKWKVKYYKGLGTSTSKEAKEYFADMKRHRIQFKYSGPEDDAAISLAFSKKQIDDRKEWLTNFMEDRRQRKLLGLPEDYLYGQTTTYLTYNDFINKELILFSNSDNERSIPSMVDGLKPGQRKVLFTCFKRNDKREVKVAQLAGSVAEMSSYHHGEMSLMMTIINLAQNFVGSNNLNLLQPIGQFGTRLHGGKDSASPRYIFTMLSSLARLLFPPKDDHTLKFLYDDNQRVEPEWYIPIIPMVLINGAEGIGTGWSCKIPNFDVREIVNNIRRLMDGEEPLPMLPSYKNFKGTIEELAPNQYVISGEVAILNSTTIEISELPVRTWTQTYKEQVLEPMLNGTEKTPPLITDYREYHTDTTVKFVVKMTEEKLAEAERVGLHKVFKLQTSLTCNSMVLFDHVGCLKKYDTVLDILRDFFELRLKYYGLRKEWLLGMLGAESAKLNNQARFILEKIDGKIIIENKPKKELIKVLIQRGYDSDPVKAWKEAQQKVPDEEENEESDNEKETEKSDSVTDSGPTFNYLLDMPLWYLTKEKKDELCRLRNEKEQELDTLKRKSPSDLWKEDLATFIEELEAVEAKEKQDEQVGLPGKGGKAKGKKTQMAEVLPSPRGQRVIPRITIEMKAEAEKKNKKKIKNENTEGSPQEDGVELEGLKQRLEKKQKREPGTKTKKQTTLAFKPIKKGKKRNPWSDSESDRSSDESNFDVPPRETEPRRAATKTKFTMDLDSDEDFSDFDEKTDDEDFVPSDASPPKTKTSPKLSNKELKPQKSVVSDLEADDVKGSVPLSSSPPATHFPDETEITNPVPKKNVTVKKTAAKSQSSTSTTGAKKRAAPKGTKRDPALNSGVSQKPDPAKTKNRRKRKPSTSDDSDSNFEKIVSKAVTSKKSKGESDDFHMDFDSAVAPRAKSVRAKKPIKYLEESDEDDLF

inhibition [18]	SMILES	Activity (HeLa [1])	Activity (HeLa [2])	IC50 ([3]; mcf-10a)	Activity (HeLa [4])	Activity (HeLa [5])	Activity (HeLa [6])	Activity (HeLa [7])	Activity (HeLa [8])	Activity (HeLa [10])	Activity (HeLa [11])	Activity (HeLa [12])	Activity (HeLa [13])	Activity (HeLa [14])	Activity (HeLa [15])	Activity (HeLa [16])	Activity (HeLa [17])	IC50 ([9]; Homo sapiens, HCT-15, 48 h)	further results
71.9% and 77.9%	Cc1ccc2cc(-c3cccs3)nc(N3CCOCC3)c2c1	–	–	–	–	–	–	–	–	–	–	–	–	–	–	–	–	–	inhibition [19]: 1.1% and 3.7%; inhibition [20]: 0% and 5.1%
10.7%	Cc1ccc2cc(-c3cccs3)nc(N3CCNCC3)c2c1	1.26%	10.13%	–	6.92%	14.5%	49.19%	26.67%	4.72%	5.76%	1.35%	11.32%	65.59%	18.81%	90.48%	68.71%	14.91%	1.29 µM	IC50 ([3]; Homo sapiens, MCF-10A, 48 h): 5.54 µM; IC50 (DU-145; Homo sapiens, DU-145, 48 h): 4.15 µM; inhibition [19]: 0%; IC50 (T47D; Homo sapiens, T47D, 48 h): 1.14 µM; inhibition [20]: 22.1%

More lines, now with the values behind:

SMILES	inhibition [18]	Activity (HeLa [1])	Activity (HeLa [2])	IC50 ([3]; mcf-10a)	Activity (HeLa [4])	Activity (HeLa [5])	Activity (HeLa [6])	Activity (HeLa [7])	Activity (HeLa [8])	Activity (HeLa [10])	Activity (HeLa [11])	Activity (HeLa [12])	Activity (HeLa [13])	Activity (HeLa [14])	Activity (HeLa [15])	Activity (HeLa [16])	Activity (HeLa [17])	IC50 ([9]; Homo sapiens, HCT-15, 48 h)	further results
CCN1CCN(c2nc(-c3cccs3)cc3ccccc23)CC1.Cl	–	6.9%	12.88%	23.8 µM	31.74%	20%	54.43%	2.67%	18.42%	2.59%	3.46%	9.99%	68.51%	15.75%	54.68%	57.14%	15.9%	–	IC50 ([9]; hct-15): 9.29 µM; IC50 (DU-145; Homo sapiens, DU-145, 48 h): 46.6 µM; IC50 (T47D; t47d): 8.08 µM
CCN1CCN(c2nc(-c3cccs3)cc3ccccc23)CC1	–	7.96%	9.46%	49 µM	71.23%	17.28%	55.62%	3.77%	13.4%	2.08%	11.7%	10.47%	65.03%	19.68%	3.97%	66.35%	14.89%	7.42 µM	IC50 (DU-145; du-145): > 50 µM; IC50 (T47D; t47d): 17.4 µM
Cc1ccc2c(N3CCOCC3)nc(-c3cccs3)cc2c1	0%	–	–	–	–	–	–	–	–	–	–	–	–	–	–	–	–	–	inhibition [21]: 1.7%
c1csc(-c2cc3ccccc3c(N3CCOCC3)n2)c1	0%	–	–	–	–	–	–	–	–	–	–	–	–	–	–	–	–	–	inhibition [21]: 0%
Cc1ccc2c(N3CCNCC3)nc(-c3cccs3)cc2c1.Cl	–	0.17%	1.6%	8.18 µM	0.57%	0.58%	1.64%	96.03%	0.67%	86.88%	0%	13.49%	59.04%	0.27%	98.87%	6.13%	12.75%	0.94 µM	IC50 (DU-145; du-145): 11.7 µM; IC50 (T47D; Homo sapiens, T47D, 48 h): 7.57 µM

Reference: ChEMBL document CHEMBL3286131, “Design, synthesis and systematic evaluation of cytotoxic 3-heteroarylisoquinolinamines as topoisomerases inhibitors” (Eur J Med Chem, 2014)
